7 compounds from ChEMBL document CHEMBL4433267, “Symmetry-based ligand design and evaluation of small molecule inhibitors of programmed cell death-1/programmed death-ligand 1 interaction” (Bioorg Med Chem Lett, 2019) can be followed below.

The term EC50 denotes the concentration at which the effect is half-maximal. By Kd is commonly meant the constant that tells how readily two partners part at equilibrium. A lower Kd goes with a tighter complex.

The target of assay [1] is Programmed cell death protein 1/Programmed cell death 1 ligand 1 (Homo sapiens, UniProt Q9NZQ7). Kind of assay: Inhibition of human PDL1 expressed in CHO-K1 cells co-expressing aAPC assessed as reduction in PDL1 interaction with human PD1 expressed in Jurkat T cells incubated for 18 hrs by Bio-Glo reagent based luminescence assay. Format: cell-based. Put shortly: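 In the PD-1/PD-L1 blockade bioassay, activity is expressed as EC50, with anti-PD-1 antibody as positive control.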
Chain of Programmed cell death protein 1/Programmed cell death 1 ligand 1 (Q15116 whole entry): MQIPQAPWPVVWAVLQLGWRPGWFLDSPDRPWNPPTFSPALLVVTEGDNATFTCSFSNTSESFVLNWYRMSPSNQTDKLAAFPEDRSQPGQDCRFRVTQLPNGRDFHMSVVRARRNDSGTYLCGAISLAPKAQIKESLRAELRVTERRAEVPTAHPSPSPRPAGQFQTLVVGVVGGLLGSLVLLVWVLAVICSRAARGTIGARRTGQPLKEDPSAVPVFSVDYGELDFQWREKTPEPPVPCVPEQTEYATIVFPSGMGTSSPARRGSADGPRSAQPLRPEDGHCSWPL
Chain of Programmed cell death protein 1/Programmed cell death 1 ligand 1 (Q9NZQ7 whole entry): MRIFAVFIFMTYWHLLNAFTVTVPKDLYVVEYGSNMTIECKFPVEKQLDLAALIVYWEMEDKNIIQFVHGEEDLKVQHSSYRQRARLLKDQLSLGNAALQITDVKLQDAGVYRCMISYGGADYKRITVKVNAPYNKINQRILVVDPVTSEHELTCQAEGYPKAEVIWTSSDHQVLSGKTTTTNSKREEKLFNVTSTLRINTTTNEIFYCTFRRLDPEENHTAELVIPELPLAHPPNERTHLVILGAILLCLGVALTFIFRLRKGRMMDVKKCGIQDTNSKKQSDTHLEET

The target of assay [2] is T1, Programmed cell death 1 ligand 1 (Homo sapiens, UniProt Q9NZQ7). Kind of assay: Binding affinity to FC-tagged human PDL1 by SPR assay. Put shortly: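 Surface plasmon resonance against hPD-L1, reported as equilibrium dissociation constant (K_D).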
T1 sequence (Q9NZQ7 whole entry): as above
Assay [3] is filed under the species Homo sapiens. Kind of assay: Induction of IFN-gamma secretion in human CD4+ T cells in presence of dendritic cells incubated for 7 days by AlphaLISA based mixed lymphocyte reaction assay. In kind it is functional, cell-based. In outline:
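CD4+ T cells were cultured 7 days, either alone or with monocyte-derived dendritic cells, with or without test agent; anti-PD-1 antibody was run as comparator. IFN-γ in culture supernatants was measured as the activation read-out. Mean ± SD is from experiments in triplicate.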

In assay [4] the target is T1, Programmed cell death 1 ligand 1. Nature of the assay: Induction of Flag-tagged human PDL1 dimerization assessed as shortening of retention time of PD-L1 at 12 uM incubated for 10 mins by size-exclusion chromatography.

Calls of active or inactive are those of the source. No cut-off for these calls is given here.

On to `Cc1c(COc2ccc(CN[C@H](CO)C(=O)O)c(OCc3cncc(C#N)c3)c2)cccc1-c1cccc(COc2ccc(CN[C@H](CO)C(=O)O)c(OCc3cncc(C#N)c3)c2)c1`, for which the EC50 in assay [1] was 8400 nM. The compound also registered a Kd in assay [2] of 0.2 nM.
With `Cc1c(COc2ccc(CN[C@H](CO)C(=O)O)cc2)cccc1-c1cccc(COc2ccc(CN[C@H](CO)C(=O)O)c(OCc3cncc(C#N)c3)c2)c1C`, the Kd in assay [2] amounted to 0.29 nM.
In assay [2], `Cc1ccccc1-c1cccc(COc2ccc(CN[C@H](CO)C(=O)O)c(OCc3cncc(C#N)c3)c2)c1C` registered a Kd of 3 nM.
In the case of `COc1cc(OCc2cccc(-c3cccc(COc4ccc(CN[C@H](CO)C(=O)O)c(OCc5cncc(C#N)c5)c4)c3C)c2C)ccc1CN[C@H](CO)C(=O)O`, the EC50 in assay [1] was determined as 9500 nM. This compound also yielded a Kd in assay [2] of 0.21 nM.
For `Cc1c(COc2ccc(CN[C@H](CO)C(=O)O)c(OCc3cncc(C#N)c3)c2)cccc1-c1ccccc1`, the concentration giving a half-maximal response (EC50) in assay [1] is over 30000 nM. In addition, the dissociation constant (Kd) in assay [2] is 1.1 nM.
As for `Cc1c(COc2cccc(OCc3cncc(C#N)c3)c2)cccc1-c1cccc(COc2ccc(CN[C@H](CO)C(=O)O)c(OCc3cncc(C#N)c3)c2)c1C`, the EC50 in assay [1] is over 100000 nM. The same compound registered a Kd in assay [2] of 3.7 nM.
For the compound `Cc1c(COc2ccc(CN[C@H](CO)C(=O)O)c(OCc3cncc(C#N)c3)c2)cccc1-c1cccc(COc2ccc(CN[C@H](CO)C(=O)O)c(OCc3cncc(C#N)c3)c2)c1C`, the Activity result in assay [3] is “Dose-dependent effect”. Also, the EC50 in assay [1] was 1000 nM. Further, the outcome in assay [4] was Active. The compound also came in with a Kd in assay [2] of 0.019 nM.
